Measurements: ChEMBL document CHEMBL1255558, “Bis-alkylamine quindolone derivatives as new antimalarial leads” (Bioorg Med Chem Lett, 2010)

Assays:
[1] = Cytotoxicity against human HepG2A16 cells; type: cell-based
Outline: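 HepG2 A16 human hepatic cells seeded at 1 × 10⁴ cells/well and exposed to a range of concentrations for 48 h under standard culture conditions. IC₅₀ (50% growth inhibition) read from plots of degree of cell injury against concentration.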

Plasmodium falciparum = experiment: Antimalarial activity against chloroquine-resistant Plasmodium falciparum W2; type: functional, organism-based
Outline: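 Ring-stage parasites (1% parasitaemia in human red cells, sorbitol-synchronised) exposed to compounds for 48 h at 37 °C in RPMI-1640 with 25 mM HEPES pH 7.4 and 10% heat-inactivated human serum. Cells then fixed in 2% HCHO/PBS, stained with 1 nM YOYO-1 in PBS containing 100 mM NH₄Cl and 0.1% Triton X-100, and counted by flow cytometry (ex 488/em 520 nm). IC50 derived by curve fitting.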

[2] = Binding to hematin monomer
[3] = Selectivity ratio of IC50 for human HepG2A16 cells to IC50 for Plasmodium falciparum W2; type: ADME
Outline: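 Ratio of HepG2 A16 cytotoxicity IC₅₀ (48 h) to W2 IC₅₀. The W2 assay used sorbitol-synchronized ring stages at 1% parasitemia in human RBCs, 48 h at 37 °C in RPMI-1640 with 25 mM HEPES pH 7.4 and 10% heat-inactivated human serum. Cells were then fixed in 2% HCHO, stained with 1 nM YOYO-1 and counted by flow cytometry.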

Structure (SMILES) | IC50 [1] [µM] | IC50 (Plasmodium falciparum) [µM] | log Kass [2] | selectivity ratio [3]
CCN(CC)CCOc1c2ccc(Cl)cc2nc2c3cc(Cl)ccc3n(CCN(CC)CC)c12 | 5 | 0.051 | 5.2 | 98
O=c1c2ccc(Cl)cc2[nH]c2c1[nH]c1ccc(Cl)cc12 | – | > 10 | 4.9 | –
CCN(CC)CCOc1c2ccc(Cl)cc2nc2c1[nH]c1ccccc12 | – | 1.33 | 5.1 | –
CCN(CC)CCn1c2ccccc2c2c1c(=O)c1ccccc1n2CCN(CC)CC | 4.33 | 0.267 | 4.9 | 16
CCN(CC)CCOc1c2ccc(Cl)cc2nc2c1[nH]c1ccc(Cl)cc12 | – | 0.55 | – | –
CCN(CC)CCOc1c2ccccc2nc2c3ccccc3n(CCN(CC)CC)c12 | 7 | 0.539 | 4.9 | 12
CCN(CC)CCn1c2ccccc2c2c1c(=O)c1ccc(Cl)cc1n2CCN(CC)CC | 7 | 0.202 | 4.9 | 33
O=c1c2ccc(Cl)cc2[nH]c2c1[nH]c1ccccc12 | – | 8.42 | 5 | –
O=c1c2ccccc2[nH]c2c1[nH]c1ccccc12 | 21 | > 10 | 4.7 | < 2
CCN(CC)CCn1c2ccc(Cl)cc2c2c1c(=O)c1ccc(Cl)cc1n2CCN(CC)CC | 11 | 0.334 | 5.1 | 31
CCN(CC)CCOc1c2ccc(Cl)cc2nc2c3ccccc3n(CCN(CC)CC)c12 | 8 | 0.186 | 4.9 | 44
CCN(CC)CCOc1c2ccccc2nc2c1[nH]c1ccccc12 | 9 | 2.64 | 5 | 3.6
